Assay: Antiinflammatory activity in rat Polymorphonuclear leukocyte assessed as inhibition of LPS-induced nitric oxide production at 5 uM
Assay type: functional
In short: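 Rat polymorphonuclear leukocytes stimulated with LPS; compounds tested at 5 μM, with dexamethasone at the same concentration as positive control. NO in culture supernatant was read by Griess reaction: equal volume of reagent (0.1% naphthylethylenediamine, 1% sulfanilamide in 5% phosphoric acid), 20 min at room temperature, A540, against sodium nitrite standards. Percent inhibition, n = 3.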

**Q.** Which inhibition at 5 µM does the source give for `COc1cc(C(=O)OC[C@H]2O[C@@H](Oc3cc(O)c(OC)c(OC)c3)[C@H](O)[C@@H](O)[C@@H]2O)cc(OC)c1O` here?
**A.** 4.7%

**Q.** With `CC1(C)CC[C@]2(C(=O)O[C@@H]3O[C@H](CO)[C@@H](O)[C@H](O)[C@H]3O)[C@H](O)C[C@]3(C)C(=CC[C@@H]4[C@@]5(C)CC[C@H](O[C@@H]6O[C@H](C(=O)O)[C@@H](O)[C@H](O[C@@H]7OC[C@H](O)[C@H](O)[C@H]7O[C@@H]7OC[C@@H](O)[C@H](O)[C@H]7O)[C@H]6O[C@@H]6O[C@H](CO)[C@@H](O)[C@H](O)[C@H]6O)C(C)(C)[C@@H]5CC[C@]43C)[C@@H]2C1` [GORDONOSIDE N] as the compound, how does the inhibition at 5 µM read?
**A.** 8.9%

**Q.** With `C[C@@H]1C[C@H]2[C@@H]3CCC4=CC(=O)C=C[C@]4(C)[C@@]3(F)[C@@H](O)C[C@]2(C)[C@@]1(O)C(=O)CO` [DEXAMETHASONE] as the compound, how does the inhibition at 5 µM read?
**A.** 74.7%

**Q.** Which inhibition at 5 µM does the source give for `CC1(C)CC[C@]2(C(=O)O[C@@H]3O[C@H](CO)[C@@H](O)[C@H](O)[C@H]3O)[C@H](O)C[C@]3(C)C(=CC[C@@H]4[C@@]5(C)CC[C@H](O[C@@H]6O[C@H](C(=O)O)[C@@H](O)[C@H](O[C@@H]7OC[C@H](O)[C@H](O)[C@H]7O[C@@H]7OC[C@H](O)[C@H](O)[C@H]7O)[C@H]6O)C(C)(C)[C@@H]5CC[C@]43C)[C@@H]2C1` [GORDONOSIDE L] here?
**A.** 14%

**Q.** Which inhibition at 5 µM does the source give for `C/C=C(/C)C(=O)O[C@H]1CC(C)(C)C[C@H]2C3=CC[C@@H]4[C@@]5(C)CC[C@H](O[C@@H]6O[C@H](C(=O)O)[C@@H](O)[C@H](O[C@@H]7OC[C@H](O)[C@H](O)[C@H]7O[C@@H]7OC[C@@H](O)[C@H](O)[C@H]7O)[C@H]6O[C@@H]6O[C@H](CO)[C@H](O)[C@H](O)[C@H]6O)C(C)(C)[C@@H]5CC[C@@]4(C)[C@]3(C)C[C@@H](O)[C@@]12CO` [GORDONOSIDE I] here?
**A.** 96.6%

**Q.** With `CC1(C)CC[C@]2(C(=O)O[C@@H]3O[C@H](CO)[C@@H](O)[C@H](O)[C@H]3O)[C@H](O)C[C@]3(C)C(=CC[C@@H]4[C@@]5(C)CC[C@H](O[C@@H]6O[C@H](C(=O)O)[C@@H](O)[C@H](O[C@@H]7OC[C@H](O)[C@H](O)[C@H]7O[C@@H]7OC[C@@H](O)[C@H](O)[C@H]7O)[C@H]6O[C@@H]6O[C@H](CO)[C@H](O)[C@H](O)[C@H]6O)C(C)(C)[C@@H]5CC[C@]43C)[C@@H]2C1` [GORDONOSIDE O] as the compound, how does the inhibition at 5 µM read?
**A.** 12.6%

**Q.** With `CC1(C)CC[C@]2(C(=O)O[C@@H]3O[C@H](CO)[C@@H](O)[C@H](O)[C@H]3O)[C@H](O)C[C@]3(C)C(=CC[C@@H]4[C@@]5(C)CC[C@H](O[C@@H]6O[C@H](C(=O)O)[C@@H](O)[C@H](O[C@@H]7OC[C@H](O)[C@H](O)[C@H]7O)[C@H]6O)C(C)(C)[C@@H]5CC[C@]43C)[C@@H]2C1` [GORDONOSIDE K] as the compound, how does the inhibition at 5 µM read?
**A.** 6.4%

**Q.** Which inhibition at 5 µM does the source give for `C/C=C(/C)C(=O)O[C@H]1CC(C)(C)C[C@H]2C3=CC[C@@H]4[C@@]5(C)CC[C@H](O[C@@H]6O[C@H](C(=O)O)[C@@H](O)[C@H](O[C@@H]7OC[C@H](O)[C@H](O)[C@H]7O[C@@H]7OC[C@@H](O)[C@H](O)[C@H]7O)[C@H]6O[C@@H]6O[C@H](CO)[C@H](O)[C@H](O)[C@H]6O)C(C)(C)[C@@H]5CC[C@@]4(C)[C@]3(C)[C@@H](O)[C@@H](O)[C@@]12CO` [GORDONOSIDE J] here?
**A.** 9.1%

**Q.** For `COc1cc(C(=O)OC[C@H]2O[C@@H](Oc3cc(O)c(OC)c(OC)c3)[C@H](O)[C@@H](O)[C@@H]2O)ccc1O`, which inhibition at 5 µM is on record?
**A.** 6.5%

**Q.** With `C[C@@H]1O[C@@H](O[C@@H]2[C@@H](O)[C@H](O[C@H]3[C@H](O[C@H]4CC[C@]5(C)[C@H]6CC=C7[C@@H]8CC(C)(C)CC[C@]8(C(=O)O[C@@H]8O[C@H](CO)[C@@H](O)[C@H](O)[C@H]8O)[C@H](O)C[C@@]7(C)[C@]6(C)CC[C@H]5C4(C)C)O[C@H](C(=O)O)[C@@H](O)[C@@H]3O[C@@H]3OC[C@@H](O)[C@H](O)[C@H]3O)O[C@H](CO)[C@H]2O)[C@H](O)[C@H](O)[C@H]1O` [GORDONOSIDE P] as the compound, how does the inhibition at 5 µM read?
**A.** 5.9%

**Q.** Which inhibition at 5 µM does the source give for `C[C@@H]1O[C@@H](O[C@H]2[C@H](O[C@@H]3[C@@H](O)[C@H](O[C@H]4CC[C@]5(C)[C@H]6CC=C7[C@@H]8CC(C)(C)CC[C@]8(C(=O)O[C@@H]8O[C@H](CO)[C@@H](O)[C@H](O)[C@H]8O)[C@H](O)C[C@@]7(C)[C@]6(C)CC[C@H]5C4(C)C)O[C@H](C(=O)O)[C@H]3O)OC[C@H](O)[C@@H]2O)[C@H](O)[C@H](O)[C@H]1O` [GORDONOSIDE M] here?
**A.** 2.9%

Assay: Antiinflammatory activity in Macrophage assessed as LPS-induced nitric oxide production by Griess assay
Assay type: functional, cell-based
In short: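 LPS-activated macrophages. Nitrite in culture supernatant was measured by the Griess reaction: supernatant mixed with an equal volume of Griess reagent (0.1% w/v N-(1-naphthyl)ethylenediamine dihydrochloride plus 1% w/v sulfanilamide in 5% v/v phosphoric acid, combined within 1 h of use), 20 min at room temperature, then A540. Sodium nitrite standards were used. Result reported as IC50.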

**Q.** Which IC50 does the source give for `C/C=C(/C)C(=O)O[C@H]1CC(C)(C)C[C@H]2C3=CC[C@@H]4[C@@]5(C)CC[C@H](O[C@@H]6O[C@H](C(=O)O)[C@@H](O)[C@H](O[C@@H]7OC[C@H](O)[C@H](O)[C@H]7O[C@@H]7OC[C@@H](O)[C@H](O)[C@H]7O)[C@H]6O[C@@H]6O[C@H](CO)[C@H](O)[C@H](O)[C@H]6O)C(C)(C)[C@@H]5CC[C@@]4(C)[C@]3(C)C[C@@H](O)[C@@]12CO` [GORDONOSIDE I] here?
**A.** 140 nM
